Data taken from ChEMBL document CHEMBL1641374, “Synthesis of antiproliferative flavones from calycopterin, major flavonoid of Calycopteris floribunda Lamk” (Bioorg Med Chem, 2011).

Columns and labels:
KB [1] = assay: Cytotoxicity against human KB cells at 10^-6 M after 72 hrs by MTS assay; format: functional
Outline: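 KB cells in D-MEM with 10% FCS were seeded at 600 cells/well and dosed 24 h later with flavone at 10^-6 M in DMSO. Controls received DMSO at 1% final. After 72 h, MTS was added for 3 h at 37 °C and A490 read in triplicate. Growth inhibition (%) = (1 − OD treated/OD control)×100.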

KB [2] = assay: Cytotoxicity against human KB cells after 72 hrs by MTS assay; format: functional, cell-based
Ovis aries = species on record: Ovis aries; assay: Inhibition of sheep brain tubulin polymerization after 5 mins
Outline: (§1)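 Sheep brain microtubule proteins were purified by two assembly/disassembly cycles (37 °C/0 °C) in 100 mM MES pH 6.6, 1 mM EGTA, 0.5 mM MgCl2. Polymerization rate was followed by turbidity at 350 nm, with deoxypodophyllotoxin as reference. Compounds were tested at ~2×10^-5 M for % inhibition, with IC50 determined for selected compounds.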

HL-60 [3] = assay: Induction of apoptosis in human HL60 cells assessed as induction of caspase 3/7 activation at 100 uM relative to control; format: functional
Outline: (§2)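 HL60 cells (20,000/well) were treated 24 and 48 h with compounds in DMSO. Vehicle and doxorubicine served as controls. Fluorescence (ex 360/em 465 nm) was followed over 3 h.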

HL-60 [4] = assay: Induction of apoptosis in human HL60 cells assessed as early apoptosis cells at 200 nM after24 hrs by annexin-V-PE/7-AAD staining (reference value: 2.6%); format: functional
HL-60 [5] = assay: Induction of apoptosis in human HL60 cells assessed as viable cells at 200 nM after 48 hrs by annexin-V-PE/7-AAD staining (reference value: 97.4%); format: functional; settings: HL-60, 48 h, read-out: Activity
HL-60 [6] = assay: Induction of apoptosis in human HL60 cells assessed as late apoptosis cells at 200 nM after 48 hrs by annexin-V-PE/7-AAD staining (reference value: 0.1%); format: functional
HL-60 [7] = assay: Induction of apoptosis in human HL60 cells assessed as late apoptosis cells at 200 nM after24 hrs by annexin-V-PE/7-AAD staining (reference value: 0.2%); format: functional
HL-60 [8] = assay: Induction of apoptosis in human HL60 cells assessed as early apoptosis cells at 200 nM after 48 hrs by annexin-V-PE/7-AAD staining (reference value: 2.5%); format: functional
HL-60 [9] = assay: Induction of apoptosis in human HL60 cells assessed as viable cells at 200 nM after24 hrs by annexin-V-PE/7-AAD staining (reference value: 97.2%); format: functional; settings: read-out: Activity
HL-60 [10] = assay: Induction of apoptosis in human HL60 cells assessed as viable cells at 50 nM after 48 hrs by annexin-V-PE/7-AAD staining (reference value: 97.4%); format: functional; settings: HL-60, 48 h, read-out: Activity
KB [11] = assay: Induction of cell cycle arrest in human KB cells assessed as accumulation at G0/G1phase at 50 nM after 24 hrs by propidium iodide staining-based flow cytometry (reference value: 72.9%); format: functional
A549 = assay: Cytotoxicity against human A549 cells after 72 hrs by MTS assay; format: functional, cell-based; settings: A549, 72 h
[12] = Inhibition of sheep brain tubulin polymerization at 2x10'-5 M after 5 mins; parameters: species or system Ovis aries; outline: as §1
K562 = assay: Cytotoxicity against human K562 cells after 72 hrs by MTS assay; format: functional, cell-based; settings: K562, 72 h
[13] = Cytotoxicity against human MCF7/R cells after 72 hrs by MTS assay; format: functional, cell-based; settings: MCF7R
HL-60 [14] = assay: Induction of apoptosis in human HL60 cells assessed as early apoptosis cells at 50 nM after24 hrs by annexin-V-PE/7-AAD staining (reference value: 2.6%); format: functional
MIA PaCa-2 = assay: Cytotoxicity against human MIAPaCa2 cells after 72 hrs by MTS assay; format: functional, cell-based; settings: MIA PaCa-2, 72 h
KB [15] = assay: Induction of cell cycle arrest in human KB cells assessed as accumulation at G2/M phase at 50 nM after 48 hrs by propidium iodide staining-based flow cytometry (reference value: 13.8%); format: functional
HL-60 [16] = assay: Induction of apoptosis in human HL60 cells assessed as late apoptosis cells at 50 nM after 48 hrs by annexin-V-PE/7-AAD staining (reference value: 0.1%); format: functional
HCT-116 = assay: Cytotoxicity against human HCT116 cells after 72 hrs by MTS assay; format: functional, cell-based; settings: HCT-116, 72 h
OVCAR-8 = assay: Cytotoxicity against human OVCAR8 cells after 72 hrs by MTS assay; format: functional, cell-based; settings: OVCAR-8, 72 h
SK-OV-3 = assay: Cytotoxicity against human SKOV3 cells after 72 hrs by MTS assay; format: functional, cell-based; settings: SK-OV-3, 72 h
HT-29 = assay: Cytotoxicity against human HT-29 cells after 72 hrs by MTS assay; format: functional, cell-based; settings: HT-29, 72 h
HCT-15 = assay: Cytotoxicity against human HCT15 cells after 72 hrs by MTS assay; format: functional, cell-based; settings: HCT-15, 72 h
HL-60 [17] = assay: Induction of apoptosis in human HL60 cells assessed as late apoptosis cells at 50 nM after24 hrs by annexin-V-PE/7-AAD staining (reference value: 0.2%); format: functional
PC-3 = assay: Cytotoxicity against human PC3 cells after 72 hrs by MTS assay; format: functional, cell-based; settings: PC-3, 72 h
SF-268 = assay: Cytotoxicity against human SF268 cells after 72 hrs by MTS assay; format: functional, cell-based; settings: SF-268, 72 h
[18] = Cytotoxicity against human HL60R cells after 72 hrs by MTS assay; format: functional, cell-based; settings: HL-60, 72 h
KB [19] = assay: Induction of cell cycle arrest in human KB cells assessed as accumulation at S phase at 50 nM after 48 hrs by propidium iodide staining-based flow cytometry (reference value: 18.4%); format: functional
KB [20] = assay: Induction of cell cycle arrest in human KB cells assessed as accumulation at subG1 phase at 50 nM after 48 hrs by propidium iodide staining-based flow cytometry (reference value: 1.2%); format: functional
KB [21] = assay: Induction of cell cycle arrest in human KB cells assessed as accumulation at G2/M phase at 50 nM after 24 hrs by propidium iodide staining-based flow cytometry (reference value: 19.6%); format: functional
KB [22] = assay: Induction of cell cycle arrest in human KB cells assessed as accumulation at subG1 phase at 50 nM after 24 hrs by propidium iodide staining-based flow cytometry (reference value: 0.7%); format: functional
KB [23] = assay: Induction of cell cycle arrest in human KB cells assessed as accumulation at G0/G1phase at 50 nM after 48 hrs by propidium iodide staining-based flow cytometry (reference value: 66.6%); format: functional
HL-60 [24] = assay: Induction of apoptosis in human HL60 cells assessed as viable cells at 50 nM after24 hrs by annexin-V-PE/7-AAD staining (reference value: 97.2%); format: functional; settings: read-out: Activity
HL-60 [25] = assay: Induction of apoptosis in human HL60 cells assessed as early apoptosis cells at 50 nM after 48 hrs by annexin-V-PE/7-AAD staining (reference value: 2.5%); format: functional
HepG2 = assay: Cytotoxicity against human HepG2 cells after 72 hrs by MTS assay; format: functional, cell-based; settings: HepG2, 72 h
KB [26] = assay: Induction of cell cycle arrest in human KB cells assessed as accumulation at S phase at 50 nM after 24 hrs by propidium iodide staining-based flow cytometry (reference value: 6.9%); format: functional
HL-60 [27] = assay: Cytotoxicity against human HL60 cells after 72 hrs by MTS assay; format: functional, cell-based; settings: HL-60, 72 h
HL-60 [28] = assay: Induction of apoptosis in human HL60 cells assessed as induction of caspase 3/7 activation at 100 nM relative to control; format: functional; outline: as §2

Structure (SMILES): COc1ccc(-c2oc3c(OC)c(OC)c(OC)c(O)c3c(=O)c2OC)cc1C#N
- Activity (KB [1]): <=13%

Structure (SMILES): COc1ccc(-c2oc3c(OC)c(OC)c(OC)c(O)c3c(=O)c2OC)cc1I
- Activity (KB [1]): <=13%

Structure (SMILES): COc1ccc(-c2oc3c(OC)c(OC)c(OC)c(O)c3c(=O)c2OC)cc1N(C)C
- Activity (KB [1]): 13%

Structure (SMILES): COc1ccc(-c2oc3c(OC)c(OC)c(OC)c(O)c3c(=O)c2OC)cc1C=O
- Activity (KB [1]): <=13%

Structure (SMILES): COc1ccc(-c2oc3c(OC)c(OC)c(O)c(O)c3c(=O)c2OC)cc1N
- Activity (KB [1]): 38%
- IC50 (KB [2]): 10000 nM

Structure (SMILES): COc1ccc(-c2oc3c(OC)c(OC)c(OC)c(O)c3c(=O)c2OC)cc1 [5-HYDROXYAURANETIN]
- inhibition (Ovis aries): 2%
- Activity (KB [1]): 73%
- IC50 (KB [2]): 720 nM
- fold change (FC) (HL-60 [3]): 4.5

Structure (SMILES): COc1cccc2c1C(=O)c1c(O)c3c(c(O)c1C2=O)C[C@@](O)(C(=O)CO)C[C@@H]3O[C@H]1C[C@H](N)[C@H](O)[C@H](C)O1 [DOXORUBICIN]
- Activity (HL-60 [4]): 45.9%
- viability at 0.2 µM (HL-60 [5]): 5.2%
- Activity (HL-60 [6]): 5.6%
- Activity (HL-60 [7]): 1.2%
- Activity (HL-60 [8]): 89.2%
- viability at 0.2 µM (HL-60 [9]): 52.8%

Structure (SMILES): COc1ccc(-c2oc3c(O)c(OC)c(OC)c(O)c3c(=O)c2OC)cc1N
- Activity (KB [1]): 34%
- IC50 (KB [2]): > 10000 nM

Structure (SMILES): COc1ccc(-c2oc3c(OC)c(OC)c(OC)c(O)c3c(=O)c2OC)cc1N
- viability at 0.05 µM (HL-60 [10]): 60.1%
- Activity (KB [11]): 39.3%
- IC50 (A549): 32 nM
- IC50 [12]: 13000 nM
- Activity (KB [1]): 96%
- IC50 (K562): 9 nM
- IC50 [13]: 34 nM
- Activity (HL-60 [14]): 20.7%
- IC50 (KB [2]): 25 nM
- IC50 (MIA PaCa-2): 33 nM
- Activity (KB [15]): 14%
- Activity (HL-60 [16]): 2.2%
- IC50 (HCT-116): 25 nM
- IC50 (OVCAR-8): 105 nM
- IC50 (SK-OV-3): 37 nM
- IC50 (HT-29): 50 nM
- IC50 (HCT-15): 12 nM
- Activity (HL-60 [17]): 2.1%
- IC50 (PC-3): > 1000 nM
- IC50 (SF-268): 400 nM
- IC50 [18]: 14 nM
- Activity (KB [19]): 32%
- Activity (KB [20]): 15.5%
- Activity (KB [21]): 34.5%
- Activity (KB [22]): 7.3%
- Activity (KB [23]): 38.5%
- viability at 0.05 µM (HL-60 [24]): 77.1%
- Activity (HL-60 [25]): 37.6%
- IC50 (HepG2): 81 nM
- Activity (KB [26]): 19.2%
- IC50 (HL-60 [27]): 36 nM
- fold change (FC) (HL-60 [28]): 3.2

Structure (SMILES): COc1c(OC)c(O)c2c(=O)c(OC)c(-c3ccc(O)c(C=O)c3)oc2c1OC
- Activity (KB [1]): <=13%

Structure (SMILES): COc1ccc(-c2oc3c(OC)c(OC)c(OC)c(O)c3c(=O)c2OC)cc1CN(C)C
- Activity (KB [1]): <=13%

Structure (SMILES): COc1ccc(-c2oc3c(OC)c(OC)c(OC)c(O)c3c(=O)c2OC)cc1CN
- Activity (KB [1]): <=13%
